An excerpt weighted towards active compounds, which were near 6.1% of everything screened.
Measles CPE = protection of cells from measles virus; protection (pct of control), % at 4 µM; actives 1.5% (n = 140,000); Measles virus-infected cells, CPE protection, absorbance; in the data active means protection mostly above about 24%, no sharp cut-off; inactive means mostly below about 26%
WT yeast gro inh = growth inhibition of WT yeast, mitochondrial fusion screen | mitochondrial fusion phenotypic screen, WT strain | inhibition, % at 10 µM | actives 2.1% (n = 190,000) | AID 1362; in the data active means inhibition above about 58%; tested in S. cerevisiae
Yeast lifespan up = extends the lifespan of yeast. S. cerevisiae growth with nicotinamide, OD615; deaD strain in restrictive glucose medium. inhibition of the nicotinamide effect, % at 10 µM. actives 0.68% (n = 130,000);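 active means inhibition above a set limit, placed 3 SD over the median of all compounds, cut at about 26% in these data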;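 further: 0% = nicotinamide-treated wells and 100% = cells grown without nicotinamide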
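Assay system: DeaD-strain S. cerevisiae. Medium: CSMM-D glucose medium, restrictive. Reagent: nicotinamide, 1.5 mM, co-present with compound. Compound: 10 µM single point, 0.25% DMSO. Schedule: culture preincubation 4 h, compound exposure 48 h, both 30 °C. Detection: absorbance at 615 nm.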
RAM network inh = inhibitors of the yeast RAM network; AID 868; S. cerevisiae dse1pr::URA3 reporter, 5-FOA growth OD615, 2 d; analog-sensitive cbk1-as2 kinase mutant strain; actives 1.8% (n = 190,000); inhibition, % at 50 µM;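 active means inhibition above a set limit, 3 SD over mean compound inhibition, cut at about 8.4% in these data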;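 further: 0% = DMSO-only wells with no growth and 100% = 10 µM 1-NA-PP1 full growth; inhibition rescues growth on 5-FOA so higher OD means more RAM inhibition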
BB579 growth dn = chemicals that inhibit yeast BB579 growth in restrictive medium (lifespan-shortening candidates) | S. cerevisiae BB579 growth, OD615, 48 h | inhibition, % at 10 µM | actives 0.51% (n = 140,000);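 active means inhibition above a set limit, 3 SD over the mean compound inhibition, cut at about 44% in these data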
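Test system: S. cerevisiae DeaD strain BB579 yeast; Medium: restrictive CSMM-D medium; Compound: one dose, 10 µM compound with 0.25% DMSO; Incubation: 4 h cell preincubation, 48 h compound exposure, 30 °C humidified; Signal: OD at 615 nm; Benchmarks: amphotericin B at 10 µg/mL as positive control.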
hDAT+cocaine = changed human dopamine transporter uptake under cocaine IC80 | Q01959 | LLC-PK1 hDAT cells, [14C]-dopamine uptake with cocaine IC80; actives deviate in either direction | B-score at 10 µM | actives 1.3% (n = 110,000);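 active means Z score or B-score, a plate-position-corrected score, falls beyond the plate's 99.7% confidence bounds, in either direction; inactive means both scores lie inside the 99.7% bounds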;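 further: scored against the spread of the other compound wells on the same plate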
Target sequence (Q01959 whole entry, looked up): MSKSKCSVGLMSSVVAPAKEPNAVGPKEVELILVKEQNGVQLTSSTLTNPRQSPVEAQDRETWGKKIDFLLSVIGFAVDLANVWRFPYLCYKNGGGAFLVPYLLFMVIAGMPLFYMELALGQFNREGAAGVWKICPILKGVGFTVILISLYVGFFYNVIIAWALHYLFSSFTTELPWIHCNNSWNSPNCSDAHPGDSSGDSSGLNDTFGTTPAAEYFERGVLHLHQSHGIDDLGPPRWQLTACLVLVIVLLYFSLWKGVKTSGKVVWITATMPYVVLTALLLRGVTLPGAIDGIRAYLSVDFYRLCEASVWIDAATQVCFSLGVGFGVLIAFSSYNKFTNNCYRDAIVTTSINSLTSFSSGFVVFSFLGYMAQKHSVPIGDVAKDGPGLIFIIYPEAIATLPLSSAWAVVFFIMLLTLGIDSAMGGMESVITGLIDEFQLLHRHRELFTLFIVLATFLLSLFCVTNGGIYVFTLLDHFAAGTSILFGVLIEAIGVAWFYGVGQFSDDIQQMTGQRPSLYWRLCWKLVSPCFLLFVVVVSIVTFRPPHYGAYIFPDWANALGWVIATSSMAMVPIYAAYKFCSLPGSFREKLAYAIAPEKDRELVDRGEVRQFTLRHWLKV
Numbers without * were called inactive; . = no result given.

SMILES | Measles CPE | WT yeast gro inh | Yeast lifespan up | RAM network inh | BB579 growth dn | hDAT+cocaine
Cc1noc(C)c1C(=O)NCCCc1ccccc1 | 38.1* | 2.6 | -7.0 | 1.5 | -32.0 | -0.421
CCN(CC)CCNC(=O)c1ccc(Sc2ccc(C)cc2)c(NC(C)=O)c1 | . | 2.4 | . | 0.2 | . | .
CNC(=S)N(CCc1c(C)[nH]c2ccc(Cl)cc12)Cc1cccs1 | . | 77.6 | . | 5.8 | . | .
COc1ccc(-c2n(Cc3ccccc3)c3ccccc3[n+]2Cc2ccccc2)cc1 | . | 26.8 | . | 2.9 | . | .
O=C(CCN1Cc2ccccc2C1)c1ccc2c(c1)OCCO2 | 17.2 | 5.4 | 36.9 | -1.4 | -57.2 | -0.836
Cc1ccc2c(c1)/C(=N/OS(=O)(=O)c1ccccc1)CCS2 | . | . | . | . | . | -1.33
CCOC(=O)c1cc(-c2ccccc2)sc1NC(=O)CSc1nnnn1C | 7.1 | -7.1 | -7.8 | 8.4* | -91.6 | -0.644
O=S(=O)(c1cc(-c2nnc(-c3ccc(Br)cc3)o2)ccc1Br)N1CCCCCC1 | 4.6 | 3.0 | . | 6.0 | -32.8 | 3.25*
Cc1cc(N2CCN(S(=O)(=O)c3ccc(Cl)c(Cl)c3)CC2)c2ccccc2n1 | . | 68.9* | . | 1.3 | . | .
O=C(Cn1c(-c2ccccc2Cl)nc2ccccc21)Nc1cccc(Cl)c1 | 4.8 | 12.7 | 0.0 | 5.1 | -24.8 | .
Cc1cccc(-c2nnc(SCc3ccccc3)o2)c1 | 3.6 | 65.0* | -33.1 | 0.1 | -21.5 | 1.38
Cc1ccc(C(=O)Nc2nnc(-c3ccco3)o2)cc1C | 9.5 | 18.9 | -2.4 | 0.1 | -10.1 | .
Cc1ccc(-n2nnnc2-c2nc3ccccc3s2)cc1 | 7.0 | 2.6 | 0.1 | 4.8 | -46.3 | .
NC(=O)c1ccc(NC(=O)COC(=O)c2c3c(nc4ccccc24)/C(=C\c2cccs2)CCC3)cc1 | 3.9 | 75.5* | -2.6 | 6.6 | -49.8 | .
COc1ccc(-c2csc(NC(=S)NC(=O)/C=C/c3ccco3)n2)cc1OC | 0.1 | -27.4 | 4.0 | 9.7* | -18.3 | .
O=c1oc2ccccc2c(O)c1/C=C1\C=Nc2ccccc21 | 10.9 | -2.2 | -3.9 | 2.4 | 86.3* | -0.199
COc1ccc(S(=O)(=O)Nc2ccccc2C(F)(F)F)cc1 | 19.0 | -14.8 | 25.0 | 0.9 | -38.0 | 0.501
COc1ccc(-c2nnc3sc(C(C)N4C(=O)c5ccccc5C4=O)nn23)cc1 (stereo unspecified) | 11.4 | 8.4 | 30.5* | 0.8 | -22.8 | 1.36
CC(=O)Nc1ccc(-c2csc(Nc3ccc(Cl)cn3)n2)cc1 | . | 19.2 | . | 5.7 | . | .
Cc1ccc(S(=O)(=O)N2CCN(c3ccnc4cc(Cl)ccc34)CC2)cc1C | . | 69.1* | . | 0.2 | . | .
COc1cccc(C2CC(c3cccs3)=NN2C(=O)CSc2nc3c(cnn3-c3ccc(F)cc3)c(=O)[nH]2)c1OC (stereo unspecified) | 0.6 | 11.6 | 5.9 | 10.7* | -28.9 | 2.98*
COc1ccc(CN(Cc2ccc(C(=O)O)cc2)C(=S)Nc2cccc(C)c2)cc1OC | . | -4.0 | . | 2.2 | . | .
CCOC(=O)N1CCN(C(=O)Cn2nc(C)c3sc4ccccc4c3c2=O)CC1 | 8.7 | -3.0 | -6.1 | -0.8 | 44.6* | 1.64
O=C(Nc1ccccc1-c1nnc(SCc2ccc(Cl)cc2Cl)o1)c1ccccc1 | 14.4 | -4.2 | -3.6 | 10.3* | -20.6 | .
O=C(O)C(=O)/C(=C\c1cccc2ccccc12)c1ccc2ccccc2n1 | 3.7 | 29.6 | 30.0* | 1.9 | -45.7 | 0.385
SMILES | Measles CPE | WT yeast gro inh | Yeast lifespan up | RAM network inh | BB579 growth dn | hDAT+cocaine
CCn1c(C)cs/c1=N\C(=S)Nc1ccccc1C | 27.6 | 61.8* | -7.3 | 0.8 | -15.1 | .
CCOC(=O)c1c(NC(=O)CSc2nnc(Cc3ccccc3)o2)sc(C(C)=O)c1C | 2.5 | -4.6 | -8.6 | 9.0* | -35.0 | -0.661
CCC(C)(C)n1nnnc1CN(Cc1cccs1)Cc1cc2cc(OC)ccc2[nH]c1=O | 37.4* | 11.7 | -9.8 | 0.5 | -44.4 | 0.664
CC(C)(C)C(=O)NC(=S)NNC(=O)c1sc2ccccc2c1Cl | 5.2 | 75.3* | 11.1 | 2.1 | -19.7 | .
O=C(O)c1cc2ccccc2n1-c1ccccc1 | 23.2 | -24.5 | -0.4 | -1.7 | 2.0 | -1.05
Oc1ccccc1-c1cc(C(F)(F)C(F)F)nc(-c2ccccc2)n1 | 3.3 | -13.7 | -8.2 | 5.0 | -41.7 | -0.6
CCCSc1cc(NCCOC(C)=O)c([N+](=O)[O-])c2nonc12 | 9.8 | 4.6 | 1.1 | 3.5 | -1.6 | .
CCc1nc2c(c(=O)c3ccccc3n2C)c(=O)n1CCc1ccc(OC)cc1 | 16.0 | -8.8 | 7.2 | 7.7 | -20.8 | .
Cc1ccc(OCC(=O)N(Cc2ccccc2)C2CCS(=O)(=O)C2)c([N+](=O)[O-])n1 (stereo unspecified) | 37.2* | 4.9 | -5.0 | -0.9 | 1.3 | .
CCOC(=O)c1c(C)[nH]c(C)c1C(=O)COC(=O)c1cc2ccccc2cc1O | 2.8 | 74.4* | -3.2 | 7.0 | -22.3 | .
Cc1cc(OC(=O)C(C)(C)C)c([N+](=O)[O-])c(=O)[nH]1 | . | -6.1 | . | 1.0 | . | .
CCN(CC)C(=O)c1sc(NC(=O)C(Sc2ccccc2)c2ccccc2)c(C(=O)OC(C)C)c1C (stereo unspecified) | 14.4 | -3.7 | -8.9 | 9.6* | -51.1 | 1.02
CC(NC(=O)COc1ccccc1-c1ccccc1)c1ccccc1 (stereo unspecified) | 9.4 | 70.8* | -1.0 | 2.4 | -31.1 | .
Cc1csc(NC(=O)c2ccccc2C(=O)O)n1 | 5.1 | 5.8 | -6.6 | 0.6 | -31.4 | 0.354
Cc1cc(C)n(-c2ccc(C(=O)NC3=NCCS3)cc2)n1 | 34.9* | -8.8 | -16.5 | -0.6 | -60.2 | 0.0519
O=Cc1ccccc1OS(=O)(=O)c1ccccc1 | 11.9 | -7.2 | 49.5* | -1.4 | -24.2 | .
CCCn1nc(-c2ccccc2)c2nc3ccccc3nc21 | 35.4 | -7.6 | -10.2 | 9.6* | 6.7 | 0.147
CS(=O)(=O)c1nc(-c2ccco2)cc(C(F)(F)F)n1 | 1.5 | 30.8 | 89.2* | 1.0 | -48.9 | -1.47
CCOC(=O)c1sc(NC(=O)CSc2nnc(C(C)C)n2CC)nc1C | 10.8 | 12.7 | -7.4 | -0.7 | -50.2 | 2.54*
CC(NC(=S)NCc1ccccc1)C12CC3CC(CC(C3)C1)C2 (stereo unspecified) | . | 5.0 | . | 3.2 | . | .
S=C(NCc1ccco1)NC1CCCc2ccccc21 (stereo unspecified) | . | 18.9 | . | 1.5 | . | .
CSc1ccccc1NC(=O)c1onc(C)c1Cl | 3.4 | 13.7 | -7.1 | 0.6 | -5.3 | -0.326
O=C(NCc1ccco1)c1nnc(Cc2ccc(F)cc2)o1 | 17.7 | 16.3 | -1.2 | -0.5 | 29.6 | -0.705
